Laboratory results: ChEMBL document CHEMBL4130437, “Bioassay-Guided Isolation of Antibacterial Metabolites from Emericella sp. TJ29” (J Nat Prod, 2017)
Converted amounts (≈) assume the structure as drawn. The source made the active and inactive calls. The calls are words filed in the database; no cut-off is given here.

Legend:
Escherichia coli [1] = experiment: Antibacterial activity against ESBL-producing Escherichia coli ATCC 35218 after 16 hrs by broth microdilution method; format: functional; conditions: ATCC 35218, 16 h
Procedure, shortened: (§1)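 Broth microdilution MIC with the inoculum standardized to about 5 × 10^5 CFU/mL. Plates were incubated 16 h at 37 °C. MIC was taken as the lowest concentration with no visible bacterial growth. Each experiment was run three times.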

Enterococcus faecalis = experiment: Antibacterial activity against Enterococcus faecalis ATCC 29212 after 16 hrs by broth microdilution method; format: functional; conditions: ATCC 29212, 16 h; procedure, shortened: as §1
Staphylococcus aureus = experiment: Antibacterial activity against methicillin-resistant Staphylococcus aureus ATCC 43300 after 16 hrs by broth microdilution method; format: functional; conditions: ATCC 43300, 16 h
Klebsiella pneumoniae = experiment: Antibacterial activity against Klebsiella pneumoniae ATCC 700603 after 16 hrs by broth microdilution method; format: functional; conditions: Klebsiella pneumoniae, 700603, 16 h; procedure, shortened: as §1
Pseudomonas aeruginosa = experiment: Antibacterial activity against Pseudomonas aeruginosa ATCC 15442 after 16 hrs by broth microdilution method; format: functional; conditions: ATCC 15442, 16 h; procedure, shortened: as §1
BEAS-2B = experiment: Cytotoxicity against human BEAS2B cells assessed as reduction in cell viability at 0.064 to 40 uM after 48 hrs by MTS assay; format: cell-based
Procedure, shortened: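 BEAS-2B cells grown in RPMI-1640 or DMEM with 10% FBS at 37 °C under 5% CO2. Seeded at 1 × 10^5 cells/mL and left to adhere 12 h. Exposed to compound at various concentrations in triplicate for 48 h, with cisplatin and paclitaxel as positive controls. MTS was added for 4 h, then cells were lysed in SDS/DMF and OD read at 490 nm. IC50 by Reed–Muench.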

Escherichia coli [2] = experiment: Bacteriostatic activity against ESBL-producing Escherichia coli ATCC 35218 after 2 to 24 hrs by time kill assay; format: functional, organism-based
Procedure, shortened: (§2)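 Overnight MHB culture was diluted into fresh MHB at 5 × 10^5 CFU/mL. Tubes got varied compound concentrations, with untreated inoculated medium as control, and were shaken at 37 °C. At 2, 4, 6, 8, 12 and 24 h, samples were serially diluted, plated on tryptic soy agar and incubated overnight at 37 °C, then colonies were counted. Done at least three times, mean/SD.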

Escherichia coli [3] = experiment: Bactericidal activity against ESBL-producing Escherichia coli ATCC 35218 after 2 to 24 hrs by time kill assay; format: functional, organism-based; procedure, shortened: as §2

Compound	MIC (Escherichia coli [1]) [µg/mL]	MIC (Enterococcus faecalis) [µg/mL]	MIC (Staphylococcus aureus) [µg/mL]	MIC (Klebsiella pneumoniae) [µg/mL]	MIC (Pseudomonas aeruginosa) [µg/mL]	Activity (BEAS-2B)	Activity (Escherichia coli [2])	Activity (Escherichia coli [3])
CCC[C@H](O)[C@H](O)C[C@H]1OCc2cccc(OC)c21	8 (≈ 30 µM)	32 (≈ 120 µM)	> 128	> 128	32 (≈ 120 µM)	–	–	–
NCC[C@H](O)C(=O)N[C@@H]1C[C@H](N)[C@@H](O[C@H]2O[C@H](CN)[C@@H](O)[C@H](O)[C@H]2O)[C@H](O)[C@H]1O[C@H]1O[C@H](CO)[C@@H](O)[C@H](N)[C@H]1O [AMIKACIN]	2 (≈ 3.42 µM)	–	–	–	–	–	–	–
C=C1[C@H]2C(=O)[C@]3(C)C=C4C(=O)OC[C@]14[C@@]1(CC[C@H]4C(C)(C)C(=O)C=C[C@]4(C)[C@]21O)C3	64 (≈ 157 µM)	> 128	> 128	> 128	> 128	–	–	–
C=C1[C@H]2C(=O)[C@@]3(C)C[C@]4(CC[C@H]5C(C)(C)C(=O)C=C[C@]5(C)[C@H]24)[C@@]12COC(=O)[C@@H]2[C@H]3O	2 (≈ 4.87 µM)	32 (≈ 78 µM)	32 (≈ 78 µM)	32 (≈ 78 µM)	8 (≈ 19.5 µM)	Non-Toxic	Active	–
CCC[C@H](O)[C@H](O)C[C@H]1OCc2c(OC)cccc21	4 (≈ 15 µM)	32 (≈ 120 µM)	32 (≈ 120 µM)	16 (≈ 60.1 µM)	4 (≈ 15 µM)	Non-Toxic	–	Active
C=C1[C@H]2C(=O)[C@]3(C)C=C4C(=O)OC[C@]14[C@@]1(CC[C@H]4C(C)(C)C(=O)C=C[C@]4(C)[C@H]21)C3	32 (≈ 81.5 µM)	> 128	64 (≈ 163 µM)	64 (≈ 163 µM)	32 (≈ 81.5 µM)	–	–	–
COc1cccc2c1CO[C@@H]2C[C@@H](O)[C@@H](O)[C@H]1O[C@@H]1C	> 128	> 128	> 128	> 128	> 128	–	–	–
O=C(N[C@H](CO)[C@H](O)c1ccc([N+](=O)[O-])cc1)C(Cl)Cl [CHLORAMPHENICOL]	–	16 (≈ 49.5 µM)	–	–	–	–	–	–
COc1cccc(/C=C/[C@@H](O)[C@@H](O)[C@H]2O[C@@H]2C)c1CO	32 (≈ 114 µM)	> 128	64 (≈ 228 µM)	> 128	32 (≈ 114 µM)	–	–	–
CO/N=C(\C(=O)N[C@@H]1C(=O)N2C(C(=O)O)=C(CSc3nc(=O)c(O)nn3C)CS[C@H]12)c1csc(N)n1 [CEFTRIAXONE]	–	–	–	1 (≈ 1.8 µM)	1 (≈ 1.8 µM)	–	–	–
CC1(C)C(=O)C=C[C@@]2(C)[C@H]1CC[C@@]13C[C@@]4(C)C=C5C(=O)OC[C@]51[C@@]1(CO1)[C@@H](C4=O)[C@@H]23	32 (≈ 78.3 µM)	> 128	> 128	> 128	64 (≈ 157 µM)	–	–	–
